# Source: PubChem (several laboratories)
# In the library only some 4.1% were active in any assay of this set; here they are far more common.
# hERG protect: shields human hERG channel from block by proarrhythmic agents | activation (rescue from dofetilide block), less the hit threshold, % at 10 µM | 310,000 tested, 0.51% active | Q12809 | CHO-hERG, FluxOR thallium flux, dofetilide IC70 present;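 active means activation above the mean of controls blocked by dofetilide plus 5 SD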;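 further: thallium influx through hERG after potassium depolarization seen as dye fluorescence rise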
# KCC2 mod: modulators of human KCC2 chloride dependent transport | KCC2 cells, thallium flux FluoZin-2 fluorescence | B-score of Tl+ flux slope (higher = more flux/activation; lower = inhibition) at 10 µM | 190,000 tested, 2.2% active;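 active means thallium flux slope and its plate-corrected score both differing from the plate sample mean at a set confidence after two filtering rounds, in either direction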;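 further: slope of fluorescence scaled to starting intensity during 10 to 20 s after thallium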
# KCNQ1 inh: human KCNQ1 channel inhibition; CHO-K1 KCNQ1, FluxOR thallium flux fluorescence; stronger effect = higher value; B-score at 10 µM; 310,000 tested, 1.3% active;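 active means compounds whose thallium flux B-score, printed positive for inhibition, exceeds three library SD while starting fluorescence stays within three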;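 further: channel opened by potassium depolarization with thallium stimulus after 20 min compound exposure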
# Target sequence (P51787 whole entry, looked up): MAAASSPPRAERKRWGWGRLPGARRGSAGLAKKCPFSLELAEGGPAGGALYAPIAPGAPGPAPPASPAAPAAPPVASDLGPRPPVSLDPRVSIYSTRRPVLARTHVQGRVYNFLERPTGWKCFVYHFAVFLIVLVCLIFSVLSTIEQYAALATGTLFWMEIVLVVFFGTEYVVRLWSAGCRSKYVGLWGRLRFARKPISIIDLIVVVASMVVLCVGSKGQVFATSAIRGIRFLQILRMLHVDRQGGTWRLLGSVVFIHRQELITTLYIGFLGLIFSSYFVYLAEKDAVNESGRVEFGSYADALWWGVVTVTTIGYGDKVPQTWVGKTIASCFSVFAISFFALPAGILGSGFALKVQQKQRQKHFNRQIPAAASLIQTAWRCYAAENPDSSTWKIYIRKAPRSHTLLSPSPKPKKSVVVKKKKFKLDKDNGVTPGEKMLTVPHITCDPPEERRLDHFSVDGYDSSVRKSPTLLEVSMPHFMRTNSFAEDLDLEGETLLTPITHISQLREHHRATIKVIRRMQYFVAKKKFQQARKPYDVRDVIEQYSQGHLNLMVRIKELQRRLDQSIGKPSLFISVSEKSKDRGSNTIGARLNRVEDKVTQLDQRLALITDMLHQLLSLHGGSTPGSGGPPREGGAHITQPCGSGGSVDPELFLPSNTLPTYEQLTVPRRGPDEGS
# KCNK9 inh: blocks the human KCNK9 two-pore domain potassium channel | Q9NPC2 | HEK293 KCNK9, FluxOR thallium flux fluorescence; stronger effect = lower value | B-score at 10 µM | 310,000 tested, 1.2% active;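 active means ratio B-score over 3 SD below the library mean, with starting fluorescence within 5 SD of its mean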;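 further: negative B-score means less thallium flux so channel inhibition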
# KCNK3 block: human KCNK3 channel inhibition, primary screen; O14649; CHO-KCNK3 thallium flux, FluxOR fluorescence; stronger effect = lower value; B-score at 10 µM; 340,000 tested, 0.84% active;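 active means B-score under library mean minus 4 SD, starting fluorescence ratio at most library mean plus 5 SD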;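 further: more negative B-score means stronger inhibition of thallium flux through KCNK3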
# KCNQ1 act: potentiates or activates the human KCNQ1 potassium channel | CHO-K1 KCNQ1, thallium flux FluxOR fluorescence; stronger effect = higher value | B-score at 10 µM | 310,000 tested, 0.35% active;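 active means fluorescence ratio B-score, a plate-corrected score, at least three library SD, with initial intensity B-score within 5 SD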
#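 Doses: Single concentration per compound, DMSO matched to controls | Test system: KCNQ1-transfected CHO-K1 cells | Timing: 90 min dye loading and 20 min compound exposure, both at room temperature | Measured by: Kinetic FluxOR thallium fluorescence, 10-s 1-Hz baseline, 110-s post-stimulus read | Medium: Assay buffer with matched DMSO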
# An asterisk follows results filed as active; i = inactive; . = not tested or not shown.
SMILES,hERG protect,KCC2 mod,KCNQ1 inh,KCNK9 inh,KCNK3 block,KCNQ1 act
c1ccc(C(c2ccccc2)N2CCN(C(c3ccccn3)c3nnnn3C3CCCC3)CC2)cc1 (stereo not given),-13,2.3,i,-15*,i,i
COC(=O)[C@@]1(C)[C@H]2C(=O)N(C)C(=O)[C@H]2[C@H]2CN=C(SCc3ccc(Cl)cc3)N21,.,.,.,.,i,.
Cc1ccc(N/C(N)=N/c2nc3c(c(=O)[nH]2)CCCC3)c(C)c1,1,-0.032,i,i,i,i
COc1ccc(-c2c[n+]3c4n2CCCCC4=C(c2ccc(Br)cc2)C3)cc1,-33,.,11*,i,i,i
COc1ccccc1NC(=O)C1=C(C)NC(SCC(=O)c2ccccc2)=C(C#N)C1c1ccco1 (stereo not given),-33,-1.3,i,i,i,i
CC1CCN(C(=S)c2cn(Cc3ccccc3F)c3ccccc23)CC1,-13,-0.24,i,-6.6*,i,i
C=C1CCC[C@]2(C)C[C@H]3OC(=O)C(CNCC(OC)OC)[C@H]3CC12 (stereo not given in full),-4,.,i,i,i,i
CC(=O)N(Cc1ccc(F)cc1)C1=C(NCc2ccccc2)C(=O)c2ccccc2C1=O,-9,-1.5,i,-7.9*,i,i
Oc1c(Cl)cc(Cl)cc1C=Nc1ccc2c(c1)OCCO2,1,.,i,i,i,8*
Fc1cc(F)c2nc(N3CCCCC3)sc2c1,5.1*,0.58,i,i,i,i
O=C(Cc1csc(Nc2nc(=S)[nH]c3ccccc23)n1)NCc1ccc(Cl)cc1,-13,5.9*,i,i,i,i
CC(C)(/C=N/NC(=O)CSCc1ccc(Cl)cc1)CCC#N,5.1*,-0.57,i,i,i,i
CCOC(=O)c1cc2c(=O)n3ccccc3nc2n(CCCOC)c1=NC(=O)c1ccncc1,-25,0.088,i,i,i,15*
COc1ccc(/C(O)=C/c2nc3ccc(C(=O)NCCc4cccc(C)c4)cc3[nH]c2=O)cc1OC,-12,-0.07,i,-8*,i,i
CC(=O)c1sc(NC(=O)c2cnc(Cl)c(Cl)c2)nc1C,-2,.,9*,i,i,i
O=c1[nH]c(=O)n([C@H]2C[C@H](O)[C@@H](CO)O2)cc1Br,.,.,.,.,i,.
Cc1ccc(C)c(C(=O)CN2C(=O)NC3(CCCCCC3)C2=O)c1,.,.,.,.,i,.
CCN(CC(=O)Nc1c(F)cccc1F)C(=O)Cc1csc(-c2ccccc2)n1,-14,.,i,i,i,i
NC(=O)NNC(=S)Nc1cccc2ccccc12,-7,-0.42,i,i,i,i
Fc1ccc(-n2cc(-c3ccccc3)c3c(=S)nc[nH]c32)cc1,1,.,i,i,i,10*
COc1ccccc1NC(=O)c1ccccc1N(Cc1ccccc1)S(C)(=O)=O,-13,.,i,i,i,i
Cc1ccc2cc(CN(Cc3ccc(F)cc3)Cc3nnnn3C3CCCC3)c(=O)[nH]c2c1,-3,0.00068,i,i,i,i
O=C(c1ccc(Cl)s1)N1CCN(S(=O)(=O)c2ccc(Cl)cc2)CC1,.,.,.,.,i,.
O=C(Nc1ccc(Cl)cc1)N(C1=NCCC1)c1ccc(OC(F)F)cc1,-16,-0.88,6*,i,i,i
CCSc1nsc(NC(=O)Nc2ccc(F)cc2F)n1,0,.,6*,i,i,i
SMILES,hERG protect,KCC2 mod,KCNQ1 inh,KCNK9 inh,KCNK3 block,KCNQ1 act
O=c1cc(NCc2ccccc2)[nH]c(=O)[nH]1,-4,.,i,i,i,i
C/C(=N/NS(=O)(=O)c1ccccc1)c1ccc(Cl)cc1,-8,.,i,i,i,i
O=C(CNC(=O)C12CC3CC(CC(C3)C1)C2)OCc1cc(=O)n2cc(Br)ccc2n1,6.1*,-1.5,i,i,i,i
COc1ccc(Nc2nc(NCc3ccco3)nc(N)c2[N+](=O)[O-])cc1,-10,0.36,i,-7.8*,i,i
O=C(COC(=O)c1ccco1)Nc1nc2ccccc2s1,7.3*,.,i,i,i,i
CCN(C[C@H]1N[C@@](C)(C(=O)OC)[C@H]2C(=O)N(Cc3ccccc3)C(=O)[C@@H]12)S(=O)(=O)c1ccc(OC)cc1,.,.,.,.,i,.
CCCn1nc(C(=O)Nc2cc(OCC)c(N3CCOCC3)cc2OCC)c2ccccc2c1=O,.,.,.,.,i,.
O=c1[nH]sc2ccccc12,-8,.,i,i,i,13*
CC(=O)C[C@H]1c2cc(C(F)(F)F)ccc2S(=O)(=O)N1C1CCCCC1,-2,.,i,i,i,10*
CCOC(=O)c1cc(C)sc1NC(=O)CN1CCN(C(=O)c2ccco2)CC1,-4,.,i,i,i,9*
O=c1[nH]c(/C(=N\O)c2ccccc2)no1,-9,0.21,i,-7.2*,i,i
Cc1ccc(Oc2cc(NC(=O)CCCn3nc([N+](=O)[O-])c(Cl)c3C)cc([N+](=O)[O-])c2)cc1,-13,0.53,7*,i,i,i
CCOC(=O)c1sc2nc(CC(=O)OC)nc(NCc3ccc(F)cc3)c2c1C,-8,0.04,i,i,i,i
COCCn1c(SCC(=O)Nc2cc(C)on2)nc2cc(Cl)ccc2c1=O,.,.,.,.,i,.
CCOc1ccc(N(CC(=O)NCCc2ccccc2)C(=O)CCC(=O)Nc2nccs2)cc1,-8,.,i,i,i,i
CCC1(c2ccccc2)NC(=O)N(CC(=O)Nc2ccc(N3CCOCC3)cc2)C1=O (stereo not given),.,.,.,.,i,.
CCc1nccn1S(=O)(=O)c1ccc2ccc(C)cc2c1,27*,-0.54,i,i,i,28*
Cc1ccc(S(=O)(=O)CC(=O)Nc2nc(-c3ccccc3)cs2)cc1,-8,.,6*,i,i,i
CC1CCCN(C(=O)c2cn(-c3ccccc3)nc2-c2cccnc2)C1 (stereo not given),-11,.,i,i,i,i
O=C(CN1CCOCC1)N1CCOCC1,.,.,.,.,i,.
CC(C)COC(=O)/C(C#N)=C/c1c[nH]c2ccccc12,-3,0.81,i,-7.3*,i,i
O=C(COc1ccc(Br)cc1)N1CCc2ccccc2C1,-12,-1.8,i,i,i,i
Cn1cccc1/C=C1\SC(=S)N(NC(=O)c2ccccc2Cl)C1=O,.,-3.8,.,.,i,.
